Test results as given in ChEMBL document CHEMBL5030510, “Designed β-Hairpins Inhibit LDH5 Oligomerization and Enzymatic Activity” (J Med Chem, 2021).
pIC50: −log10 of the molar value. Activity calls are given as the source filed them. The rule behind the calls is not given here. Where a SMILES comes first, the peptide text is derived from it. Bridges are numbered along the chain shown (N, C = ends).

Legend:
[1] = biological target: T1, L-lactate dehydrogenase A chain (Homo sapiens, UniProt P00338); assay: Inhibition of recombinant full length N-terminal His-tagged human LDHA oligomerization expressed in Escherichia coli at 90 to 150 uM at pH 2.5 to 7.4 measured after 2 hrs by SDS-PAGE analysis; settings: dose 90-150 µM
Method in brief: (§1)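 Oligomer state: LDHA (1.3 µM) acidified 2 min with 0.1 M glycine pH 2.5, then peptide added in 0.25 M phosphate pH 7.6, 1 mM EDTA, for 2 h at RT. Cross-linked with glutaraldehyde (5% stock), heated 3 min at 85 °C in LDS buffer, and run on 4–12% Bis-Tris gel in MES buffer.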

[2] = biological target: T1, L-lactate dehydrogenase A chain; assay: Inhibition of recombinant full length N-terminal His-tagged human LDHA expressed in Escherichia coli using pyruvate as substrate and NADH as cofactor incubated for 2 hrs by fluorescence assay
Method in brief: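 Reassociation activity assay: 900 nM LDHA stock in phosphate pH 7.4/EDTA/0.05% BSA, acidified 2 min with glycine pH 2.5/BSA. Peptide added in 0.25 M phosphate pH 7.6 and incubated 2 h at RT. Aliquot diluted, then pyruvate (3 mM final) and NADH (0.3 mM final) added. IC50 from dose-response fit.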

[3] = biological target: T1, L-lactate dehydrogenase A chain; assay: Inhibition of recombinant full length N-terminal His-tagged human LDHA oligomerization expressed in Escherichia coli at 150 uM at pH 2.5 to 7.4 measured after 2 hrs by SDS-PAGE analysis; method in brief: as §1
[4] = biological target: T1, L-lactate dehydrogenase A chain; assay: Binding affinity to recombinant full length N-terminal His-tagged human LDHA expressed in Escherichia coli assessed as reduction in fluorecence polarization measured after 2 hrs by Alexa Fluor 488 based fluorescence polarization assay
Method in brief: (§2)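 Competition FP: LDH5 held 2 min in 0.1 M glycine pH 2.5, then inhibitor added at the reassociation step with Alexa488-labeled cGm peptide (final 12 nM) in 0.25 M phosphate pH 7.6, 1 mM EDTA, with 152.5 nM LDH5. Incubated 2 h at room temperature. FP read at ex 485/em 520 nm. 100% set by probe plus LDH5 alone.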

[5] = biological target: T1, L-lactate dehydrogenase A chain; assay: Binding affinity to recombinant full length N-terminal His-tagged human LDHA expressed in Escherichia coli assessed as reduction in fluorecence polarization at up to 10000 nM measured after 2 hrs by Alexa Fluor 488 based fluorescence polarization assay; settings: dose nM <=10000, time 2.0 hrs; method in brief: as §2
[6] = biological target: T1, L-lactate dehydrogenase A chain; assay: Binding affinity to recombinant full length N-terminal His-tagged human LDHA expressed in Escherichia coli at up to 100 uM measured after 2 hrs by Alexa Fluor 488 based fluorescence polarization assay; settings: dose microM <=100, time 2.0 hrs; method in brief: as §2
[7] = biological target: T1, L-lactate dehydrogenase A chain; assay: Binding affinity to recombinant full length N-terminal His-tagged human LDHA expressed in Escherichia coli at 12 nM measured after 2 hrs by Alexa Fluor 488 based fluorescence polarization assay relative to control
Method in brief: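 Direct binding FP: LDH5 two-fold serial dilution from 3.375 µM in 0.01 M phosphate pH 7.4, 1 mM EDTA. Held 2 min in glycine pH 2.5, then labeled peptide added (final 12 nM) in 0.25 M phosphate pH 7.6, 1 mM EDTA. Incubated 2 h at RT. FP read at ex 485/em 520 nm. Saturation signal fitted by non-linear regression and set as 100% binding.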

SMILES	inhibition [1]	pIC50 [2]	inhibition [3]	Activity [4]	Activity [5]	Activity [6]	Activity [7] [%]
CC(C)C[C@@H]1NC(=O)[C@H](CCCNC(=N)N)NC(=O)[C@H](CCCNC(=N)N)NC(=O)[C@@H](NC(=O)CN)CSSC[C@@H](C(=O)N[C@@H](CCCNC(=N)N)C(=O)NCC(=O)N[C@@H](CCCNC(=N)N)C(=O)O)NC(=O)[C@H](C(C)C)NC(=O)[C@H]([C@@H](C)O)NC(=O)[C@H](Cc2ccccc2)NC(=O)[C@@H]2CSSC[C@H](NC1=O)C(=O)N[C@@H](Cc1ccc(O)cc1)C(=O)N[C@@H](CCCNC(=N)N)C(=O)N[C@@H](Cc1ccccc1)C(=O)N[C@@H](Cc1c[nH]c3ccccc13)C(=O)N2 (H-GCRRLCYRFWCFTVCRGR-OH; disulfide 2-15, 6-11)	Active	5.60	Active	Dose-Dependent Effect	–	–	–
O=C1N[C@](c2ccc(N3CCOCC3)cc2)(c2ccsc2)CC(O)=C1Sc1ccccc1Cl	–	–	inactive	–	inactive	–	–
CC(C)C[C@@H]1NC(=O)[C@H](CCCNC(=N)N)NC(=O)[C@H](CCCNC(=N)N)NC(=O)[C@@H](NC(=O)[C@@H](N)CCCCN)CSSC[C@@H](C(=O)N[C@@H](CCCNC(=N)N)C(=O)NCC(=O)N[C@@H](CCCNC(=N)N)C(=O)O)NC(=O)[C@H](Cc2ccc(O)cc2)NC(=O)[C@H]([C@@H](C)O)NC(=O)[C@H](C(C)C)NC(=O)[C@@H]2CSSC[C@H](NC1=O)C(=O)N[C@@H](Cc1ccc(O)cc1)C(=O)N[C@@H](CCCNC(=N)N)C(=O)N[C@@H](CCC(N)=O)C(=O)N[C@@H](CCCNC(=N)N)C(=O)N2 (H-KCRRLCYRQRCVTYCRGR-OH; disulfide 2-15, 6-11)	–	–	–	Dose-Dependent Effect	–	Active	50
